Source: ChEMBL document CHEMBL4680072, “Synthesis and evaluation of a radioiodinated 4,6-diaryl-3-cyano-2-pyridinone derivative as a survivin targeting SPECT probe for tumor imaging” (Bioorg Med Chem Lett, 2016)

What was measured:
[1] = Biodistribution in blood of BALB/c nu/nu mouse xenografted with human MDA-MB-231 cells at 7.4 kBq, iv using [125I] labeled compound measured after 30 mins by gamma counter method; type: ADME, organism-based; conditions: in vivo, 0.5 h
Outline: (§1)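 Radioactivity in each excised tissue is expressed as percent injected dose per gram (% ID/g). Each value is the mean (SD) of three tumor-bearing mice per time point (n = 3).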

[2] = Biodistribution in liver of BALB/c nu/nu mouse xenografted with human MDA-MB-231 cells at 7.4 kBq, iv using [125I] labeled compound measured after 30 mins by gamma counter method; type: ADME, organism-based; conditions: in vivo, 0.5 h; outline: as §1
[3] = Biodistribution in kidney of BALB/c nu/nu mouse xenografted with human MDA-MB-231 cells at 7.4 kBq, iv using [125I] labeled compound measured after 30 mins by gamma counter method; type: ADME, organism-based; conditions: in vivo, 0.5 h; outline: as §1
[4] = Biodistribution in intestine of BALB/c nu/nu mouse xenografted with human MDA-MB-231 cells at 7.4 kBq, iv using [125I] labeled compound measured after 30 mins by gamma counter method; type: ADME, organism-based; conditions: in vivo, 0.5 h; outline: as §1
[5] = Biodistribution in spleen of BALB/c nu/nu mouse xenografted with human MDA-MB-231 cells at 7.4 kBq, iv using [125I] labeled compound measured after 30 mins by gamma counter method; type: ADME, organism-based; conditions: in vivo, 0.5 h; outline: as §1
[6] = Biodistribution in lung of BALB/c nu/nu mouse xenografted with human MDA-MB-231 cells at 7.4 kBq, iv using [125I] labeled compound measured after 30 mins by gamma counter method; type: ADME, organism-based; conditions: in vivo, 0.5 h; outline: as §1
[7] = Biodistribution in stomach of BALB/c nu/nu mouse xenografted with human MDA-MB-231 cells at 7.4 kBq, iv using [125I] labeled compound measured after 30 mins by gamma counter method; type: ADME, organism-based; conditions: in vivo, 0.5 h; outline: as §1
[8] = Biodistribution in pancreas of BALB/c nu/nu mouse xenografted with human MDA-MB-231 cells at 7.4 kBq, iv using [125I] labeled compound measured after 30 mins by gamma counter method; type: ADME, organism-based; conditions: in vivo, 0.5 h; outline: as §1
[9] = Biodistribution in heart of BALB/c nu/nu mouse xenografted with human MDA-MB-231 cells at 7.4 kBq, iv using [125I] labeled compound measured after 30 mins by gamma counter method; type: ADME, organism-based; conditions: in vivo, 0.5 h; outline: as §1
[10] = Biodistribution in brain of BALB/c nu/nu mouse xenografted with human MDA-MB-231 cells at 7.4 kBq, iv using [125I] labeled compound measured after 30 mins by gamma counter method; type: ADME, organism-based; conditions: in vivo, 0.5 h; outline: as §1
[11] = Biodistribution in muscle of BALB/c nu/nu mouse xenografted with human MDA-MB-231 cells at 7.4 kBq, iv using [125I] labeled compound measured after 30 mins by gamma counter method; type: ADME, organism-based, Muscle tissue; conditions: in vivo, 0.5 h; outline: as §1
[12] = Biodistribution in tumor of BALB/c nu/nu mouse xenografted with human MDA-MB-231 cells at 7.4 kBq, iv using [125I] labeled compound measured after 30 mins by gamma counter method; type: ADME, organism-based, Neoplasm; conditions: in vivo, 0.5 h; outline: as §1
[13] = Biodistribution in blood of BALB/c nu/nu mouse xenografted with human MDA-MB-231 cells at 7.4 kBq, iv using [125I] labeled compound measured after 60 mins by gamma counter method; type: ADME, organism-based; conditions: in vivo, 1 h; outline: as §1
[14] = Biodistribution in liver of BALB/c nu/nu mouse xenografted with human MDA-MB-231 cells at 7.4 kBq, iv using [125I] labeled compound measured after 60 mins by gamma counter method; type: ADME, organism-based; conditions: in vivo, 1 h; outline: as §1
[15] = Biodistribution in kidney of BALB/c nu/nu mouse xenografted with human MDA-MB-231 cells at 7.4 kBq, iv using [125I] labeled compound measured after 60 mins by gamma counter method; type: ADME, organism-based; conditions: in vivo, 1 h; outline: as §1
[16] = Biodistribution in intestine of BALB/c nu/nu mouse xenografted with human MDA-MB-231 cells at 7.4 kBq, iv using [125I] labeled compound measured after 60 mins by gamma counter method; type: ADME, organism-based; conditions: in vivo, 1 h; outline: as §1
[17] = Biodistribution in spleen of BALB/c nu/nu mouse xenografted with human MDA-MB-231 cells at 7.4 kBq, iv using [125I] labeled compound measured after 60 mins by gamma counter method; type: ADME, organism-based; conditions: in vivo, 1 h; outline: as §1
[18] = Biodistribution in lung of BALB/c nu/nu mouse xenografted with human MDA-MB-231 cells at 7.4 kBq, iv using [125I] labeled compound measured after 60 mins by gamma counter method; type: ADME, organism-based; conditions: in vivo, 1 h; outline: as §1
[19] = Biodistribution in stomach of BALB/c nu/nu mouse xenografted with human MDA-MB-231 cells at 7.4 kBq, iv using [125I] labeled compound measured after 60 mins by gamma counter method; type: ADME, organism-based; conditions: in vivo, 1 h; outline: as §1
[20] = Biodistribution in pancreas of BALB/c nu/nu mouse xenografted with human MDA-MB-231 cells at 7.4 kBq, iv using [125I] labeled compound measured after 60 mins by gamma counter method; type: ADME, organism-based; conditions: in vivo, 1 h; outline: as §1
[21] = Biodistribution in heart of BALB/c nu/nu mouse xenografted with human MDA-MB-231 cells at 7.4 kBq, iv using [125I] labeled compound measured after 60 mins by gamma counter method; type: ADME, organism-based; conditions: in vivo, 1 h; outline: as §1
[22] = Biodistribution in brain of BALB/c nu/nu mouse xenografted with human MDA-MB-231 cells at 7.4 kBq, iv using [125I] labeled compound measured after 60 mins by gamma counter method; type: ADME, organism-based; conditions: in vivo, 1 h; outline: as §1
[23] = Biodistribution in muscle of BALB/c nu/nu mouse xenografted with human MDA-MB-231 cells at 7.4 kBq, iv using [125I] labeled compound measured after 60 mins by gamma counter method; type: ADME, organism-based, Muscle tissue; conditions: in vivo, 1 h; outline: as §1
[24] = Biodistribution in tumor of BALB/c nu/nu mouse xenografted with human MDA-MB-231 cells at 7.4 kBq, iv using [125I] labeled compound measured after 60 mins by gamma counter method; type: ADME, organism-based, Neoplasm; conditions: in vivo, 1 h; outline: as §1
[25] = Biodistribution in blood of BALB/c nu/nu mouse xenografted with human MDA-MB-231 cells at 7.4 kBq, iv using [125I] labeled compound measured after 180 mins by gamma counter method; type: ADME, organism-based; conditions: in vivo, 3 h; outline: as §1
[26] = Biodistribution in liver of BALB/c nu/nu mouse xenografted with human MDA-MB-231 cells at 7.4 kBq, iv using [125I] labeled compound measured after 180 mins by gamma counter method; type: ADME, organism-based; conditions: in vivo, 3 h; outline: as §1
[27] = Biodistribution in kidney of BALB/c nu/nu mouse xenografted with human MDA-MB-231 cells at 7.4 kBq, iv using [125I] labeled compound measured after 180 mins by gamma counter method; type: ADME, organism-based; conditions: in vivo, 3 h; outline: as §1
[28] = Biodistribution in intestine of BALB/c nu/nu mouse xenografted with human MDA-MB-231 cells at 7.4 kBq, iv using [125I] labeled compound measured after 180 mins by gamma counter method; type: ADME, organism-based; conditions: in vivo, 3 h; outline: as §1
[29] = Biodistribution in spleen of BALB/c nu/nu mouse xenografted with human MDA-MB-231 cells at 7.4 kBq, iv using [125I] labeled compound measured after 180 mins by gamma counter method; type: ADME, organism-based; conditions: in vivo, 3 h; outline: as §1
[30] = Biodistribution in lung of BALB/c nu/nu mouse xenografted with human MDA-MB-231 cells at 7.4 kBq, iv using [125I] labeled compound measured after 180 mins by gamma counter method; type: ADME, organism-based; conditions: in vivo, 3 h; outline: as §1
[31] = Biodistribution in stomach of BALB/c nu/nu mouse xenografted with human MDA-MB-231 cells at 7.4 kBq, iv using [125I] labeled compound measured after 180 mins by gamma counter method; type: ADME, organism-based; conditions: in vivo, 3 h; outline: as §1
[32] = Biodistribution in pancreas of BALB/c nu/nu mouse xenografted with human MDA-MB-231 cells at 7.4 kBq, iv using [125I] labeled compound measured after 180 mins by gamma counter method; type: ADME, organism-based; conditions: in vivo, 3 h; outline: as §1
[33] = Biodistribution in heart of BALB/c nu/nu mouse xenografted with human MDA-MB-231 cells at 7.4 kBq, iv using [125I] labeled compound measured after 180 mins by gamma counter method; type: ADME, organism-based; conditions: in vivo, 3 h; outline: as §1
[34] = Biodistribution in brain of BALB/c nu/nu mouse xenografted with human MDA-MB-231 cells at 7.4 kBq, iv using [125I] labeled compound measured after 180 mins by gamma counter method; type: ADME, organism-based; conditions: in vivo, 3 h; outline: as §1
[35] = Biodistribution in muscle of BALB/c nu/nu mouse xenografted with human MDA-MB-231 cells at 7.4 kBq, iv using [125I] labeled compound measured after 180 mins by gamma counter method; type: ADME, organism-based, Muscle tissue; conditions: in vivo, 3 h; outline: as §1
[36] = Biodistribution in tumor of BALB/c nu/nu mouse xenografted with human MDA-MB-231 cells at 7.4 kBq, iv using [125I] labeled compound measured after 180 mins by gamma counter method; type: ADME, organism-based, Neoplasm; conditions: in vivo, 3 h; outline: as §1

CCCN1CCC(C(=O)N(C)Cc2cc(Cl)cc(-c3cc(-c4cc(C(F)(F)F)ccc4[125I])c(C#N)c(=O)[nH]3)c2O)CC1
Drug uptake [1]: 1.36 % ID/g | Drug uptake [2]: 16.3 % ID/g | Drug uptake [3]: 3.02 % ID/g | Drug uptake [4]: 10.1 % ID/g | Drug uptake [5]: 2.27 % ID/g | Drug uptake [6]: 2.25 % ID/g | Drug uptake [7]: 3.54 % ID/g | Drug uptake [8]: 2.22 % ID/g | Drug uptake [9]: 0.84 % ID/g | Drug uptake [10]: 0.07 % ID/g | Drug uptake [11]: 0.42 % ID/g | Drug uptake [12]: 0.51 % ID/g | Drug uptake [13]: 0.72 % ID/g | Drug uptake [14]: 10.01 % ID/g | Drug uptake [15]: 1.5 % ID/g | Drug uptake [16]: 25.3 % ID/g | Drug uptake [17]: 1.1 % ID/g | Drug uptake [18]: 1.43 % ID/g | Drug uptake [19]: 5.33 % ID/g | Drug uptake [20]: 0.55 % ID/g | Drug uptake [21]: 0.53 % ID/g | Drug uptake [22]: 0.06 % ID/g | Drug uptake [23]: 0.29 % ID/g | Drug uptake [24]: 0.63 % ID/g | Drug uptake [25]: 0.99 % ID/g | Drug uptake [26]: 5.68 % ID/g | Drug uptake [27]: 1.22 % ID/g | Drug uptake [28]: 21.5 % ID/g | Drug uptake [29]: 0.71 % ID/g | Drug uptake [30]: 1.35 % ID/g | Drug uptake [31]: 6.21 % ID/g | Drug uptake [32]: 0.61 % ID/g | Drug uptake [33]: 0.51 % ID/g | Drug uptake [34]: 0.05 % ID/g | Drug uptake [35]: 0.33 % ID/g | Drug uptake [36]: 0.65 % ID/g
